Data taken from ChEMBL document CHEMBL1221265, “Synthesis and in vitro antibacterial activity of novel fluoroquinolone derivatives containing substituted piperidines” (Bioorg Med Chem Lett, 2010).
≈ marks a conversion by molar mass, not a printed value.

How the values were obtained:
Streptococcus pneumoniae = experiment: Antibacterial activity against Streptococcus pneumoniae ATCC 49619 after 18 to 24 hrs by agar dilution method; format: functional
Procedure, shortened: (§1)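 Agar dilution done to NCCLS recommendations. Plates incubated 18–24 h at 35 °C. MIC taken as the lowest concentration of compound that gave no visible bacterial growth.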

Pseudomonas aeruginosa = experiment: Antibacterial activity against Pseudomonas aeruginosa 17 after 18 to 24 hrs by agar dilution method; format: functional; procedure, shortened: as §1
Staphylococcus aureus [1] = experiment: Antibacterial activity against methicillin-resistant Staphylococcus aureus 08-52 after 18 to 24 hrs by agar dilution method; format: functional
Procedure, shortened: (§2)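 Agar dilution MIC per NCCLS recommendations. MIC is the lowest concentration giving no visible bacterial growth after incubation at 35 °C for 18–24 h.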

Enterobacter cloacae = experiment: Antibacterial activity against Enterobacter cloacae 45301 after 18 to 24 hrs by agar dilution method; format: functional; procedure, shortened: as §1
[2] = tested on: Staphylococcus epidermidis; experiment: Antibacterial activity against Staphylococcus epidermidis ATCC 12228 after 18 to 24 hrs by agar dilution method; format: functional; procedure, shortened: as §1
Streptococcus pyogenes = experiment: Antibacterial activity against Streptococcus pyogenes 06-1 after 18 to 24 hrs by agar dilution method; format: functional; procedure, shortened: as §1
[3] = tested on: Staphylococcus epidermidis; experiment: Antibacterial activity against methicillin-resistant Staphylococcus epidermidis 08-18 after 18 to 24 hrs by agar dilution method; format: functional; procedure, shortened: as §2
Escherichia coli = experiment: Antibacterial activity against Escherichia coli 26 after 18 to 24 hrs by agar dilution method; format: functional; procedure, shortened: as §1
Klebsiella pneumoniae = experiment: Antibacterial activity against Klebsiella pneumoniae 7 after 18 to 24 hrs by agar dilution method; format: functional; procedure, shortened: as §1
Shigella sonnei = experiment: Antibacterial activity against Shigella sonnei 51592 after 18 to 24 hrs by agar dilution method; format: functional; procedure, shortened: as §1
[4] = Cytotoxicity against african green monkey Vero cells after 48 hrs by CPE assay; format: cell-based; conditions: chlorocebus sabaeus
Staphylococcus aureus [5] = experiment: Antibacterial activity against Staphylococcus aureus ATCC 29213 after 18 to 24 hrs by agar dilution method; format: functional; procedure, shortened: as §1
Enterococcus faecalis = experiment: Antibacterial activity against Enterococcus faecalis ATCC 29212 after 18 to 24 hrs by agar dilution method; format: functional; procedure, shortened: as §1

Row | SMILES | MIC (Streptococcus pneumoniae) [µg/mL] | MIC (Pseudomonas aeruginosa) [µg/mL] | MIC (Staphylococcus aureus [1]) [µg/mL] | MIC (Enterobacter cloacae) [µg/mL] | MIC [2] [µg/mL] | MIC (Streptococcus pyogenes) [µg/mL] | MIC [3] [µg/mL] | MIC (Escherichia coli) [µg/mL] | MIC (Klebsiella pneumoniae) [µg/mL] | MIC (Shigella sonnei) [µg/mL] | CC50 at 48 h [4] [µg/mL] | MIC (Staphylococcus aureus [5]) [µg/mL] | MIC (Enterococcus faecalis) [µg/mL]
1 | CO/N=C1/CCN(c2nc3c(cc2F)c(=O)c(C(=O)O)cn3C2CC2)CC1(C)CN (configuration not stated) | 32 (≈ 76.7 µM) | 8 (≈ 19.2 µM) | 8 (≈ 19.2 µM) | 4 (≈ 9.58 µM) | 1 (≈ 2.4 µM) | 8 (≈ 19.2 µM) | 0.25 (≈ 0.599 µM) | 0.5 (≈ 1.2 µM) | 0.5 (≈ 1.2 µM) | 1 (≈ 2.4 µM) | 177 (≈ 423 µM) | 0.5 (≈ 1.2 µM) | 32 (≈ 76.7 µM)
2 | CCO/N=C1/CCN(c2nc3c(cc2F)c(=O)c(C(=O)O)cn3C2CC2)CC1(C)CN (configuration not stated) | 4 (≈ 9.27 µM) | 16 (≈ 37.1 µM) | 8 (≈ 18.5 µM) | 8 (≈ 18.5 µM) | 0.5 (≈ 1.16 µM) | 16 (≈ 37.1 µM) | 0.25 (≈ 0.579 µM) | 1 (≈ 2.32 µM) | 1 (≈ 2.32 µM) | 1 (≈ 2.32 µM) | 44.2 (≈ 102 µM) | 0.25 (≈ 0.579 µM) | 4 (≈ 9.27 µM)
3 | CO/N=C1/CCN(c2nc3c(cc2F)c(=O)c(C(=O)O)cn3-c2ccc(F)cc2F)CC1(C)CN (configuration not stated) | 64 (≈ 131 µM) | 32 (≈ 65.4 µM) | 128 (≈ 262 µM) | 32 (≈ 65.4 µM) | 2 (≈ 4.09 µM) | 64 (≈ 131 µM) | 2 (≈ 4.09 µM) | 8 (≈ 16.3 µM) | 128 (≈ 262 µM) | 8 (≈ 16.3 µM) | 88.4 (≈ 181 µM) | 1 (≈ 2.04 µM) | > 128
4 | CCO/N=C1/CCN(c2nc3c(cc2F)c(=O)c(C(=O)O)cn3-c2ccc(F)cc2F)CC1(C)CN (configuration not stated) | 128 (≈ 254 µM) | 128 (≈ 254 µM) | 128 (≈ 254 µM) | 32 (≈ 63.6 µM) | 4 (≈ 7.94 µM) | 64 (≈ 127 µM) | 2 (≈ 3.97 µM) | 8 (≈ 15.9 µM) | 64 (≈ 127 µM) | 16 (≈ 31.8 µM) | 78.8 (≈ 156 µM) | 2 (≈ 3.97 µM) | > 128
5 | CO/N=C1/CCN(c2c(F)cc3c(=O)c(C(=O)O)cn(C4CC4)c3c2F)CC1(C)CN (configuration not stated) | 32 (≈ 73.7 µM) | 16 (≈ 36.8 µM) | 16 (≈ 36.8 µM) | 4 (≈ 9.21 µM) | 0.25 (≈ 0.575 µM) | 32 (≈ 73.7 µM) | 0.25 (≈ 0.575 µM) | 0.5 (≈ 1.15 µM) | 64 (≈ 147 µM) | 1 (≈ 2.3 µM) | 88.4 (≈ 203 µM) | 0.25 (≈ 0.575 µM) | 64 (≈ 147 µM)
6 | CCO/N=C1/CCN(c2c(F)cc3c(=O)c(C(=O)O)cn(C4CC4)c3c2F)CC1(C)CN (configuration not stated) | 8 (≈ 17.8 µM) | 16 (≈ 35.7 µM) | 8 (≈ 17.8 µM) | 16 (≈ 35.7 µM) | 0.25 (≈ 0.557 µM) | 16 (≈ 35.7 µM) | 0.25 (≈ 0.557 µM) | 2 (≈ 4.46 µM) | 2 (≈ 4.46 µM) | 2 (≈ 4.46 µM) | 62.5 (≈ 139 µM) | 0.125 (≈ 0.279 µM) | 2 (≈ 4.46 µM)
7 | CCn1cc(C(=O)O)c(=O)c2cc(F)c(N3CC/C(=N/OC)C(C)(CN)C3)c(F)c21 (configuration not stated) | 128 (≈ 303 µM) | 64 (≈ 152 µM) | 32 (≈ 75.8 µM) | 32 (≈ 75.8 µM) | 2 (≈ 4.73 µM) | 64 (≈ 152 µM) | 2 (≈ 4.73 µM) | 8 (≈ 18.9 µM) | 64 (≈ 152 µM) | 8 (≈ 18.9 µM) | 315 (≈ 746 µM) | 1 (≈ 2.37 µM) | 128 (≈ 303 µM)
8 | CCO/N=C1/CCN(c2c(F)cc3c(=O)c(C(=O)O)cn(CC)c3c2F)CC1(C)CN (configuration not stated) | 64 (≈ 147 µM) | 128 (≈ 293 µM) | 16 (≈ 36.7 µM) | 128 (≈ 293 µM) | 4 (≈ 9.16 µM) | 64 (≈ 147 µM) | 2 (≈ 4.58 µM) | 16 (≈ 36.7 µM) | 16 (≈ 36.7 µM) | 32 (≈ 73.3 µM) | 78.8 (≈ 180 µM) | 2 (≈ 4.58 µM) | 128 (≈ 293 µM)
9 | CO/N=C1/CCN(c2c(F)cc3c(=O)c(C(=O)O)cn(CCF)c3c2F)CC1(C)CN (configuration not stated) | 128 (≈ 291 µM) | 64 (≈ 145 µM) | 64 (≈ 145 µM) | 64 (≈ 145 µM) | 4 (≈ 9.08 µM) | 128 (≈ 291 µM) | 2 (≈ 4.54 µM) | 8 (≈ 18.2 µM) |  | 16 (≈ 36.3 µM) | 315 (≈ 715 µM) | 2 (≈ 4.54 µM) | > 128
10 | CCO/N=C1/CCN(c2c(F)cc3c(=O)c(C(=O)O)cn(CCF)c3c2F)CC1(C)CN (configuration not stated) | 128 (≈ 282 µM) | 128 (≈ 282 µM) | 64 (≈ 141 µM) | 64 (≈ 141 µM) | 4 (≈ 8.8 µM) | 128 (≈ 282 µM) | 4 (≈ 8.8 µM) | 16 (≈ 35.2 µM) | 64 (≈ 141 µM) | 64 (≈ 141 µM) | 157 (≈ 347 µM) | 2 (≈ 4.4 µM) | 128 (≈ 282 µM)
11 | CO/N=C1/CCN(c2c(F)cc3c(=O)c(C(=O)O)cn4c3c2OC[C@@H]4C)CC1(C)CN (some centres not stated) | 128 (≈ 296 µM) | 32 (≈ 74 µM) | 64 (≈ 148 µM) | 16 (≈ 37 µM) | 2 (≈ 4.62 µM) | 64 (≈ 148 µM) | 1 (≈ 2.31 µM) | 4 (≈ 9.25 µM) | 128 (≈ 296 µM) | 8 (≈ 18.5 µM) | 177 (≈ 409 µM) | 1 (≈ 2.31 µM) | 128 (≈ 296 µM)
12 | C[C@H]1COc2c(N3CCN(C)CC3)c(F)cc3c(=O)c(C(=O)O)cn1c23.C[C@H]1COc2c(N3CCN(C)CC3)c(F)cc3c(=O)c(C(=O)O)cn1c23.O [LEVOFLOXACIN] |  | 0.25 | 16 | 0.125 | 0.25 | 16 | 0.125 |  |  | 1 | > 1000 | 0.125 | 0.5
